ChEMBL document CHEMBL5500387, “Design, synthesis of combretastatin A-4 piperazine derivatives as potential antitumor agents by inhibiting tubulin polymerization and inducing autophagy in HCT116 cells” (Eur J Med Chem, 2024)
Calls of active or inactive are those of the source. No cut-off for these calls is given here.

What was measured:
[1] = tested on: A549; experiment: Induction of apoptosis in human A549 cells assessed as live cells at 0.3 uM measured after 24 hrs by Annexin V-APC/PI staining based flow cytometry analysis (reference value: 96.91%); type: functional
[2] = tested on: A549; experiment: Induction of apoptosis in human A549 cells assessed as late apoptotic cells at 0.2 uM measured after 24 hrs by Annexin V-APC/PI staining based flow cytometry analysis (reference value: 0.86%); type: functional
[3] = tested on: HCT-116; experiment: Induction of autophagy in human HCT-116 cells transfected with mRFP-GFP-LC3 adenovirus assessed as increase in LC3 labeling by measuring increase in number of yellow dots measured after 24 hrs by immunofluorescence staining based confocal microscopic analysis; type: functional, cell-based; conditions: dose 0.1-0.3 µM
Procedure, shortened: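 HCT116 cells on glass slides were infected with mRFP-GFP-LC3 adenovirus at 50% confluence and incubated 24 h. They were then treated 24 h with 0.1–0.3 μM or 0.1% DMSO. Fixed in 4% paraformaldehyde, mounted with DAPI, and yellow LC3 puncta imaged by confocal microscopy.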

[4] = tested on: HCT-116; experiment: Induction of cell cycle arrest in human HCT-116 cells assessed as accumulation of cells at G0/G1 phase at 0.1 uM measured after 24 hrs by PI/RNase staining based flow cytometry analysis (reference value: 32.88%); type: functional
[5] = tested on: HCT-116; experiment: Antitumor activity against human HCT-116 cells xenografted in female BALB/c nude mouse assessed as tumor growth inhibition at 40 mg/kg, ip administered every 2 days for 20 days by vernier caliper relative to control; type: functional; conditions: HCT-116, 480 h, time 20 day, read-out: TGI
Procedure, shortened: (§1)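 HCT116 cells (5×10^7/0.2 mL/mouse) injected subcutaneously beside the right forelimb of 5-week-old female BALB/c nude mice. At 100 mm³ tumour volume, mice randomised by weight and tumour size into four groups of ten. Saline vehicle control ip. Dosing for 20 days, then euthanasia and tumour weighing. Caliper diameters used; volume = W²×L/2.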

[6] = tested on: SK-MES-1; experiment: Cytotoxicity against human SK-MES-1 cells assessed as inhibition of cell proliferation measured after 72 hrs by CCK-8 assay; type: functional, cell-based; conditions: SK-MES-1, 72 h
Procedure, shortened: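 Cells seeded at 2×10^3 per well and grown overnight in 10% FBS medium: HCT116 in McCoy's 5A, A549 and AGS in F-12K, SK-MES-1 in DMEM. Compounds added at varied concentrations with 0.1% DMSO control, 72 h at 37 °C. 10% CCK-8 for 2 h, then A450 read. Survival = (As−Ab)/(Ac−Ab)×100%. IC50 from curve fitting.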

[7] = tested on: A549; experiment: Induction of apoptosis in human A549 cells assessed as dead cells at 0.2 uM measured after 24 hrs by Annexin V-APC/PI staining based flow cytometry analysis (reference value: 0.50%); type: functional
[8] = tested on: A549; experiment: Induction of cell cycle arrest in human A549 cells assessed as accumulation of cells at G2/M phase at 0.2 uM measured after 24 hrs by PI/RNase staining based analysis (reference value: 10.22%); type: functional
[9] = tested on: A549; experiment: Induction of cell cycle arrest in human A549 cells assessed as accumulation of cells at G0/G1 phase at 0.2 uM measured after 24 hrs by PI/RNase staining based analysis (reference value: 41.91%); type: functional
[10] = Cytotoxicity against human NCM460 cells assessed as inhibition of cell proliferation measured after 72 hrs by CCK-8 assay; type: toxicity, cell-based
Procedure, shortened: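 NCM460 normal colonic epithelial cells seeded at 2×10^3 cells/well and grown overnight in RPMI-1640 with 10% FBS. Compounds added at a range of concentrations, 0.1% DMSO as negative control, 72 h at 37 °C. Read-out by CCK-8 (10%, 2 h) at 450 nm. Survival = (As−Ab)/(Ac−Ab)×100%; IC50 taken as concentration giving 50% inhibition of proliferation.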

[11] = Toxicity in female BALB/c nude mouse xenografted with human HCT-116 cells assessed as adverse effects at 20 to 40 mg/kg, ip administered every 2 days for 20 days; type: organism-based; conditions: in vivo, 480 h, dose 20-40 mg/kg, time 20 day
Procedure, shortened: (§2)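 Female BALB/c nude mice, 5 weeks old, bearing subcutaneous HCT116 xenografts (started at 100 mm³), randomised into groups of ten. Saline-injected ip controls. Body weight monitored throughout the 20-day intraperitoneal treatment.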

[12] = tested on: HCT-116; experiment: Induction of cell cycle arrest in human HCT-116 cells assessed as accumulation of cells at G0/G1 phase at 0.3 uM measured after 24 hrs by PI/RNase staining based flow cytometry analysis (reference value: 32.88%); type: functional
[13] = molecular target: Tubulin (Homo sapiens) (UniProt P68371+Q9H4B7+P0DPH7+P68366+Q13509+Q71U36+P04350+Q3ZCM7+P07437+P68363+Q9BQE3+Q6PEY2+Q13885+Q9BVA1+Q9BUF5); experiment: Disruption of microtubule network in human HCT-116 cells at 0.1 to 0.3 uM measured after 48 hrs by immunofluorescent staining based analysis; type: cell-based; conditions: dose 0.1-0.3 µM
Procedure, shortened: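 HCT116 cells (1×10^5/well suspension) settled on glass slides overnight at 37 °C, 5% CO2. Treated 48 h with 0.1, 0.2 or 0.3 μM, or 0.1% DMSO. Fixed in 4% paraformaldehyde, permeabilised with 0.5% Triton X-100, blocked. Anti-α-tubulin (1:4000) at 4 °C overnight, then Alexa488 anti-mouse IgG 1 h. DAPI mount, confocal imaging.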

[14] = tested on: HCT-116; experiment: Induction of cell cycle arrest in human HCT-116 cells assessed as accumulation of cells at G2/M phase at 0.1 uM measured after 24 hrs by PI/RNase staining based flow cytometry analysis (reference value: 28.83%); type: functional
[15] = Toxicity in female BALB/c nude mouse xenografted with human HCT-116 cells assessed as reduction in body weight at 20 to 40 mg/kg, ip administered every 2 days for 20 days; type: organism-based; conditions: in vivo, 480 h, dose 20-40 mg/kg, time 20 day; procedure, shortened: as §2
[16] = tested on: HCT-116; experiment: Inhibition of cell migration in human HCT-116 cells measured after 24 hrs by crystal violet staining based fluorescent inverted microscopic analysis; type: functional; conditions: dose 0.1-0.3 µM
Procedure, shortened: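 Uncoated Transwell inserts were seeded with HCT116 cells (1×10^4) in the upper chamber, with complete medium below. Treated 24 h at 37 °C, 5% CO2, with 0.1, 0.2 or 0.3 μM or 0.1% DMSO. Fixed with 4% paraformaldehyde, stained with 0.1% crystal violet, migrated cells imaged and counted. At least three replicates.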

[17] = tested on: A549; experiment: Induction of cell cycle arrest in human A549 cells assessed as accumulation of cells at G0/G1 phase at 0.1 uM measured after 24 hrs by PI/RNase staining based analysis (reference value: 41.91%); type: functional
[18] = tested on: A549; experiment: Induction of cell cycle arrest in human A549 cells assessed as accumulation of cells at S phase at 0.3 uM measured after 24 hrs by PI/RNase staining based analysis (reference value: 24.95%); type: functional
[19] = tested on: HCT-116; experiment: Antitumor activity against human HCT-116 cells xenografted in female BALB/c nude mouse assessed as tumor growth inhibition at 20 mg/kg, ip administered every 2 days for 20 days by vernier caliper relative to control; type: functional; conditions: HCT-116, 480 h, time 20 day, read-out: TGI; procedure, shortened: as §1

For `COc1ccc(/C=C(/C(=O)N2CCN(c3ccc(C)cc3)CC2)c2cc(OC)c(OC)c(OC)c2)cc1O`, the Activity [1] was 68.79%, the Activity [2] was 4.72% and the Activity [3] was “Dose-Dependent Effect”. For the same compound, the Activity [4] was 34.26%, the inhibition in vivo at 40 mg/kg [5] was 12.7% and the IC50 [6] was 423 nM. It also gave an Activity [7] of 1.05%, an Activity [8] of 8.51% and an Activity [9] of 77.73%. For the same compound, the IC50 at 72 h [10] was 1090 nM, the Activity [11] was “Non-Toxic” and the Activity [12] was 5.43%. For the same compound, the Activity [13] was “Active”, the Activity [14] was 33.79% and the Activity [15] was “Non-Toxic”. The inhibition [16] was “Dose-Dependent Effect”, the Activity [17] was 69.3% and the Activity [18] was 7.17%. For the same compound, the inhibition in vivo at 20 mg/kg [19] was 1.48%.
